pIC50, pKi: −log10 of the molar value. Converted amounts (≈) assume the structure as drawn.
Columns and labels:
Staphylococcus aureus = assay: Antibacterial activity against methicillin-susceptible Staphylococcus aureus AP601055; type: functional
In short: (§1)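 CLSI broth microdilution, 64 to 0.06 µg/mL, 2% DMSO final. Media: S. aureus, Mueller Hinton broth; H. influenzae, MHB plus 0.5% yeast extract, 15 µg/mL hematin, 1.5 µg/mL NAD; S. pneumoniae, MHB plus 0.65% lysed horse blood. 35 °C, aerobic (S. aureus) or 5% CO2.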

Streptococcus pneumoniae [1] = assay: Antibacterial activity against penicillin-susceptible Streptococcus pneumoniae AP671401; type: functional; in short: as §1
Streptococcus pneumoniae [2] = assay: Antibacterial activity against linezolid-resistant Streptococcus pneumoniae; type: functional
In short: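 Broth microdilution per CLSI guidelines. Compounds were dissolved in 100% DMSO and diluted to 2% DMSO (v/v), 64 to 0.06 µg/mL, in 2.2% (w/v) Mueller Hinton broth with 0.65% (v/v) lysed horse blood. Plates were incubated at 35 °C in 5% CO2 and read at 620 nm.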

Haemophilus influenzae = assay: Antibacterial activity against Haemophilus influenzae ATCC 51907; type: functional; in short: as §1
[3] = Solubility by nephelometric analysis; type: physicochemical
In short: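 Nephelometry after diluting compounds into the MAO-A assay mixture (100 mM potassium phosphate, pH 7.4).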

[4] = target: T1, Amine oxidase [flavin-containing] A (Homo sapiens, UniProt P21397); assay: Inhibition of human liver MAOA expressed in yeast
T1 sequence (P21397 whole entry): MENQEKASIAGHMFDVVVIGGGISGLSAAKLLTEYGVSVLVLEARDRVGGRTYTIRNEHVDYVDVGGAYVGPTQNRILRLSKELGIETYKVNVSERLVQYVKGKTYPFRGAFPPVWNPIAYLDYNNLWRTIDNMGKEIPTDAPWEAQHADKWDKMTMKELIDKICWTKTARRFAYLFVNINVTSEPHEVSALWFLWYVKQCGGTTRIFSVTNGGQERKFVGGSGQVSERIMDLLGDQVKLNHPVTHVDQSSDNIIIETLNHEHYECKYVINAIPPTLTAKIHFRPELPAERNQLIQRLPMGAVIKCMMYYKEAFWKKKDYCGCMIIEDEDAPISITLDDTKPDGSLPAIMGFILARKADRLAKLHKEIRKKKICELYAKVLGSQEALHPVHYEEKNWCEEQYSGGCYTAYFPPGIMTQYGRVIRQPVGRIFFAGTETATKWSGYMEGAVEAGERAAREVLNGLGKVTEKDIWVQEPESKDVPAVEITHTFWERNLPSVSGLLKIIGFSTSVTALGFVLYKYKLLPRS

Cytochrome P450 1A2 = target: T2, Cytochrome P450 1A2 (Homo sapiens, UniProt P05177); assay: Inhibition of human recombinant CYP1A2; type: ADME
T2 sequence (P05177 whole entry): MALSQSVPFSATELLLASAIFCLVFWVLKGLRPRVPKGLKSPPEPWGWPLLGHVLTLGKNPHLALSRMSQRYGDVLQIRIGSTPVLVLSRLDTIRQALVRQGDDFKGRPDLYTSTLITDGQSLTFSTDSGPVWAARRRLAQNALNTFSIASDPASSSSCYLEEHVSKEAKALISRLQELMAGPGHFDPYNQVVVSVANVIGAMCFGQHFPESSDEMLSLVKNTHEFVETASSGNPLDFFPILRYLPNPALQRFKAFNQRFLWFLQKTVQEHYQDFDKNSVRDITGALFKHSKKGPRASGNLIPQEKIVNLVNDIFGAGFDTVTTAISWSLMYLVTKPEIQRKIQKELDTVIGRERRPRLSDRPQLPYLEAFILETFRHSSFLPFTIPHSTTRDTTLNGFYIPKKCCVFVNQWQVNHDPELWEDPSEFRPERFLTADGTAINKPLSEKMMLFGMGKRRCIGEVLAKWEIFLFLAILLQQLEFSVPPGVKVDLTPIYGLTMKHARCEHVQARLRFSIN
In short: (§2)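 Recombinant human P450s, compound at 0.2-20 µM; fluorogenic substrates: 3-cyano-7-ethoxycoumarin (1A2), 7-methoxy-4-trifluoromethylcoumarin (2C9, 2C19), 7-methoxy-4-(aminomethyl)coumarin (2D6). Fluorescence detection; IC50 determined.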

Cytochrome P450 2C9 = Cytochrome P450 2C9 (Homo sapiens, UniProt P11712); assay: Inhibition of human recombinant CYP2C9; type: ADME; in short: as §2
Chain of Cytochrome P450 2C9 (P11712 whole entry): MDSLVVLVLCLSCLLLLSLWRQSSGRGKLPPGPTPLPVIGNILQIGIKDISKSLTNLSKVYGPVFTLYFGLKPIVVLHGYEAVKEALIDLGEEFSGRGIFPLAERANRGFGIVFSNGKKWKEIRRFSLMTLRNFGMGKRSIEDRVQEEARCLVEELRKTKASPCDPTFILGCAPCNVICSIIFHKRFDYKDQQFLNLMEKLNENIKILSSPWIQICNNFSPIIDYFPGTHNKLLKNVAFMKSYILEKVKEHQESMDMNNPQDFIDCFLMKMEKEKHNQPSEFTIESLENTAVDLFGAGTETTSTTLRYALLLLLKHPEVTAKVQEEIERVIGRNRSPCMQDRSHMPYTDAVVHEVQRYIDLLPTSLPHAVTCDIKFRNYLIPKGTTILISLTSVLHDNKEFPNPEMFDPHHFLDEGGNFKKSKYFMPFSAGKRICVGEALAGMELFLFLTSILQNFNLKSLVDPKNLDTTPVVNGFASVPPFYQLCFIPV

Cytochrome P450 2C19 = Cytochrome P450 2C19 (Homo sapiens, UniProt P33261); assay: Inhibition of human recombinant CYP2C19; type: ADME; in short: as §2
Chain of Cytochrome P450 2C19 (P33261 whole entry): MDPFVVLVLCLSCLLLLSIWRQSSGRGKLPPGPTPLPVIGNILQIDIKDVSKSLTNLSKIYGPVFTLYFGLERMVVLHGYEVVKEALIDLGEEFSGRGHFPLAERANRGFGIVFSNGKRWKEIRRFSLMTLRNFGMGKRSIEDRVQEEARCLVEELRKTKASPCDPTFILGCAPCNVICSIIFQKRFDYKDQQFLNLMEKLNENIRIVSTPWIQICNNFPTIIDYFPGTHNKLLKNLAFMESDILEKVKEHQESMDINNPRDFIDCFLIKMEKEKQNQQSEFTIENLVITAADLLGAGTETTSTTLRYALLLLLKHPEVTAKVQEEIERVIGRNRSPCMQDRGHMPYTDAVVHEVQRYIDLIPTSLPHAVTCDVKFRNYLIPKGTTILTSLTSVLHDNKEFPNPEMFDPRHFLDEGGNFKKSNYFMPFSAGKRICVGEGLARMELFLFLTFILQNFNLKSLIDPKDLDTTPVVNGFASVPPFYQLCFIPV

Cytochrome P450 2D6 = Cytochrome P450 2D6 (Homo sapiens, UniProt P10635); assay: Inhibition of human recombinant CYP2D6; type: ADME; in short: as §2
Chain of Cytochrome P450 2D6 (P10635 whole entry): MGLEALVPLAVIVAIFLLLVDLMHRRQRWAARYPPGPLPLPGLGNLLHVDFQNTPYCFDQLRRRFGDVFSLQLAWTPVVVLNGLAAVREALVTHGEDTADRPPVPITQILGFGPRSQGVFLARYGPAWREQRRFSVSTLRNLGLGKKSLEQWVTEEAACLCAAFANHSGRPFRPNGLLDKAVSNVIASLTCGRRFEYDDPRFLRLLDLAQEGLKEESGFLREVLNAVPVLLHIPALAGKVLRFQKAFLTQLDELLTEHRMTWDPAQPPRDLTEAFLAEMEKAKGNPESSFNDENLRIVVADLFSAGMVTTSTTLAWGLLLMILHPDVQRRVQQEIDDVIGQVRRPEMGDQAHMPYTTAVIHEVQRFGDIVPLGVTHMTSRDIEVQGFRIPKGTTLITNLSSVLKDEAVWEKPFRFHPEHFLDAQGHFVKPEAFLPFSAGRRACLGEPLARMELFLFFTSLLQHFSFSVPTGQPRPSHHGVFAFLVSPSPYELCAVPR

Cytochrome P450 3A4 = Cytochrome P450 3A4 (Homo sapiens, UniProt P08684); assay: Inhibition of human recombinant CYP3A4; type: ADME
Chain of Cytochrome P450 3A4 (P08684 whole entry): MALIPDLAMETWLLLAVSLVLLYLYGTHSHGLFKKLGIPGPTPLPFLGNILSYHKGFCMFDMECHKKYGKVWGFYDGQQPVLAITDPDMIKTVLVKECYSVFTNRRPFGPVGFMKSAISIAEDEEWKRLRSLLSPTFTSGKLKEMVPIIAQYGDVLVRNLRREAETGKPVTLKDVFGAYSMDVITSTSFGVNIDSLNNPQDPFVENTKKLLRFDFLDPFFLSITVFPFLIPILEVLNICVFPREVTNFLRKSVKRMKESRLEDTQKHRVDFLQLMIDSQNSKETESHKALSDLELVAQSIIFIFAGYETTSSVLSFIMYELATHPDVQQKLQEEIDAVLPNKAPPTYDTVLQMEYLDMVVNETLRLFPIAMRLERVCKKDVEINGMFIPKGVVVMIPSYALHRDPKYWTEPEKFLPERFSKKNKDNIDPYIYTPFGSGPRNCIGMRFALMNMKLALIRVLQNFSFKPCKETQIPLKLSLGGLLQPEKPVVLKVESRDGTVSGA

Homo sapiens = species on record: Homo sapiens; assay: Protein binding in human plasma; details: read-out: PPB (converted)
[5] = Clearance in Wistar rat at 10 mg/kg, iv; type: ADME, organism-based; set-up: dose 10 mg/kg, route intravenous; details: in vivo
In short: (§3)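 Groups of three Wistar Han rats; bolus injection via cannulated jugular vein at 2 or 10 mg/kg. Serial 200 µL whole-blood samples at time intervals; plasma levels by LC-MS/MS; parameters by noncompartmental analysis.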

[6] = Half life in Wistar rat at 10 mg/kg, iv; type: ADME, organism-based; set-up: dose 10 mg/kg, route intravenous; details: in vivo; in short: as §3
[7] = Volume of distribution in Wistar rat at 10 mg/kg, iv; type: ADME, organism-based; set-up: dose 10 mg/kg, route intravenous; details: in vivo, read-out: Vdss; in short: as §3
[8] = AUC in Wistar rat at 10 mg/kg, iv; type: ADME, organism-based; set-up: dose 10 mg/kg, route intravenous; details: plasma; in short: as §3

| SMILES | MIC (Staphylococcus aureus) [µg/mL] | MIC (Streptococcus pneumoniae [1]) [µg/mL] | MIC (Streptococcus pneumoniae [2]) [µg/mL] | MIC (Haemophilus influenzae) [µg/mL] | solubility kinetic [3] [µM] | pKi [4] | pIC50 (Cytochrome P450 1A2) | pIC50 (Cytochrome P450 2C9) | pIC50 (Cytochrome P450 2C19) | pIC50 (Cytochrome P450 2D6) | pIC50 (Cytochrome P450 3A4) | fraction unbound (Homo sapiens) | clearance [5] [mL/min/kg] | half-life [6] [h] | Vd [7] [L/kg] | AUC [8] [ng·h/mL] |
| --- | --- | --- | --- | --- | --- | --- | --- | --- | --- | --- | --- | --- | --- | --- | --- | --- |
| COCc1ccc(-c2ccc(N3C[C@H](Cn4ccnn4)OC3=O)cc2F)cn1 | 0.5 (≈ 1.3 µM) | 0.13 (≈ 0.339 µM) | 1 (≈ 2.61 µM) | 4 (≈ 10.4 µM) | 100 (≈ 38.3 µg/mL) | 5.77 |  |  |  |  |  |  |  |  |  |  |
| O=C1O[C@@H](Cn2ccnn2)CN1c1ccc(-c2cccnc2)c(F)c1 | 0.25 (≈ 0.737 µM) | < 0.06 | 1 (≈ 2.95 µM) | 2 (≈ 5.89 µM) | 12.5 (≈ 4.24 µg/mL) | > 6.52 | < 4.70 | < 4.70 | < 4.70 | 5.18 | 5.17 |  |  |  |  |  |
| O=C(c1ccc(-c2ccc(N3C[C@H](Cn4ccnn4)OC3=O)cc2F)cn1)C1CNC1 | 8 (≈ 18.9 µM) | 1 (≈ 2.37 µM) | 4 (≈ 9.47 µM) | 16 (≈ 37.9 µM) | 200 (≈ 84.5 µg/mL) | 5.35 |  |  |  |  |  |  |  |  |  |  |
| O=C(CCCN1CCOCC1)c1ccc(-c2ccc(N3C[C@H](Cn4ccnn4)OC3=O)cc2F)cn1 | 0.5 (≈ 1.01 µM) | 0.13 (≈ 0.263 µM) | 0.5 (≈ 1.01 µM) | 4 (≈ 8.09 µM) | 100 (≈ 49.5 µg/mL) |  |  |  |  |  |  | 0.35 |  |  |  |  |
| CC(=O)c1ccc(-c2ccc(N3C[C@H](Cn4ccnn4)OC3=O)cc2F)cn1 | 0.25 (≈ 0.656 µM) | < 0.06 | 0.5 (≈ 1.31 µM) | 2 (≈ 5.24 µM) | 50 (≈ 19.1 µg/mL) | 6.15 |  |  |  |  |  |  |  |  |  |  |
| CO[C@H](C)c1ccc(-c2ccc(N3C[C@H](Cn4ccnn4)OC3=O)cc2F)cn1 | 1 (≈ 2.52 µM) | 0.25 (≈ 0.629 µM) | 2 (≈ 5.03 µM) | 8 (≈ 20.1 µM) | > 400 | 5.52 |  |  |  |  |  |  |  |  |  |  |
| Cc1cn(CC(=O)c2ccc(-c3ccc(N4C[C@H](Cn5ccnn5)OC4=O)cc3F)cn2)cn1 | 0.5 (≈ 1.08 µM) | < 0.06 | 0.5 (≈ 1.08 µM) | 2 (≈ 4.33 µM) | 12.5 (≈ 5.77 µg/mL) | < 5.25 | < 4.70 | < 4.70 | < 4.70 | < 4.70 | < 4.70 | 0.31 | > 100 |  |  |  |
| O=C(CC1CCNCC1)c1ccc(-c2ccc(N3C[C@H](Cn4ccnn4)OC3=O)cc2F)cn1 | 1 (≈ 2.15 µM) | 0.13 (≈ 0.28 µM) | 0.5 (≈ 1.08 µM) | 8 (≈ 17.2 µM) | > 400 | 4.55 |  |  |  |  |  |  | 196 | 2.4 | 15 | 800 |
| O=C1O[C@@H](Cn2ccnn2)CN1c1ccc(-c2ccc(C(O)CO)nc2)c(F)c1 (some centres not stated) | 0.25 (≈ 0.626 µM) | < 0.06 | 1 (≈ 2.5 µM) | 1 (≈ 2.5 µM) | > 400 |  |  |  |  |  |  | 0.54 | 43 | 0.45 | 1 | 3900 |
| O=C1O[C@@H](Cn2ccnn2)CN1c1ccc(-c2ccc(C(O)CN3CCOCC3)nc2)c(F)c1 (some centres not stated) | 1 (≈ 2.13 µM) | 0.25 (≈ 0.534 µM) | 2 (≈ 4.27 µM) | 4 (≈ 8.54 µM) | > 400 |  |  |  |  |  |  | 0.67 |  |  |  |  |
| O=C1O[C@@H](Cn2ccnn2)CN1c1ccc(-c2ccc(CO)nc2)c(F)c1 | 0.25 (≈ 0.677 µM) | 0.13 (≈ 0.352 µM) | 1 (≈ 2.71 µM) | 1 (≈ 2.71 µM) | 100 (≈ 36.9 µg/mL) |  | < 4.70 | < 4.70 | < 4.70 | < 4.70 | < 4.70 |  |  |  |  |  |
| CN1CCN(CCCC(=O)c2ccc(-c3ccc(N4C[C@H](Cn5ccnn5)OC4=O)cc3F)cn2)CC1 | 1 (≈ 1.97 µM) | < 0.06 | 0.5 (≈ 0.985 µM) | 8 (≈ 15.8 µM) | > 400 | 4.98 |  |  |  |  |  | 0.5 |  |  |  |  |
